# Bioassay records from PubChem BioAssay.
# Most compounds without a hit are left out; they make up all but 9.2% or so of the library.
# ERa SRC1 pot – enhances coactivator binding to human estrogen receptor alpha; P03372; TR-FRET ERalpha-LBD/SRC-Cy5 coactivator binding, 2 h; 100 = basal binding, no effect; coactivator binding (% of control), % at 25.6 µM; 86,000 tested, 1.3% active; AID 639; in the data active means activity above about 200%;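 further: binding measured in presence of low estradiol as agonist stimulus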
# ERa coact inh – ER-alpha (human) coactivator binding inhibition | TR-FRET ER-alpha LBD / SRC-1 peptide, estradiol-bound | AID 629 | 86,000 tested, 1.7% active | inhibition, % at 25.6 µM; in the data active means inhibition above about 50%
# ERb coact inh – ER-beta (human) coactivator binding inhibition. TR-FRET ER-beta LBD / SRC1-Cy5 peptide binding; receptor agonist-loaded with 1 µM estradiol. 86,000 tested, 1.3% active. Q92731. AID 633. inhibition, % at 25.6 µM;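 active means compounds whose percent inhibition of the receptor-coactivator binding signal exceeds about 50% in the single-dose screen, limit read from the data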
# Target sequence (Q92731 whole entry, looked up, the tested form may be a part): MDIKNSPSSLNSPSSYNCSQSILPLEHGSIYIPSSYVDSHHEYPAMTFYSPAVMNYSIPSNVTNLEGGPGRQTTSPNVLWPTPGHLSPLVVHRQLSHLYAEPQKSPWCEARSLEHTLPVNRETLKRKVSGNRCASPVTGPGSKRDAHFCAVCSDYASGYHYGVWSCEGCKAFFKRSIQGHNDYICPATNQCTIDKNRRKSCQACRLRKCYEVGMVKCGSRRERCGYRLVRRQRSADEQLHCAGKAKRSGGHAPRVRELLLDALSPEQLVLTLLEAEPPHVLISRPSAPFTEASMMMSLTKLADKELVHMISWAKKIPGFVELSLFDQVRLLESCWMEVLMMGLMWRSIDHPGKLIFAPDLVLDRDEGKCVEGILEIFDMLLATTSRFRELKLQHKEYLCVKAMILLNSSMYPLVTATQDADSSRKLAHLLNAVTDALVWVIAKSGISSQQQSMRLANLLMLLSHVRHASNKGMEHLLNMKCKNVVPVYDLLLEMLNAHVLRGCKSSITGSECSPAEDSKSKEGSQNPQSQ
# Lung fibro prol – blocks proliferation of human lung fibroblasts; viability, % at 10 µM; 85,000 tested, 1.1% active; LL 47 human lung fibroblast viability, ATP luminescence; stronger effect = lower value;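 active means viability at or below 50% in the single dose screen; inactive means viability above 50%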;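 further: compound exposure lasted 72 h before the ATP readout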
#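 Benchmarks: Cell-only wells, no compound | Test system: LL 47 human lung fibroblasts, passage 12 or lower | Input: 1,150 cells/well | Measured by: CellTiter-Glo luminescence measuring cellular ATP | Medium: IMEM, 15% FBS supplement | Schedule: Overnight attachment after seeding, then 72 h compound exposure at 37 °C | Doses: Compound addition at 0.1% DMSO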
# H69AR inhibit – blocks growth of human H69AR lung tumor cells | AID 598 | H69AR lung tumor viability, ATP luminescence, 72 h; stronger effect = lower value | 85,000 tested, 6% active | viability, % at 10 µM;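 active means viability at or below 40%; inactive means viability above 40%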;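 further: multidrug resistant small cell line overexpressing MRP-1 efflux transporter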
# HUVEC inhibit – blocks proliferation of human endothelial cells. HUVEC proliferation, CellTiter-Glo luminescence, 72 h; stronger effect = lower value. viability, % at 10 µM (by protocol). 86,000 tested, 1.1% active;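 active means viability at or below 30%; inactive means viability above 30%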
# Numbers stand for hits; – = inactive; · = not tested or not shown; [ ] = remark or other dose.
SMILES,ERa SRC1 pot,ERa coact inh,ERb coact inh,Lung fibro prol,H69AR inhibit,HUVEC inhibit
CCOC(=O)C(C)n1cnc2sc3c(c2c1=O)CCC3 (configuration not stated),–,–,–,–,–,–
COC(=O)c1cc(=O)n(CCc2ccccc2)c(=Nc2ccc(F)cc2)s1,–,–,–,–,1.3,–
Cn1c(Cl)cnc1C(O)c1ccccc1 (configuration not stated),–,–,–,–,–,–
O=C(NC1CCCCC1)C(c1ccco1)N(Cc1ccco1)C(=O)c1ccco1 (configuration not stated),–,–,–,–,–,–
CCCCCCc1nc2ccccc2c(=O)n1NC(=O)c1c(O)c2cccc3c2n(c1=O)CC3,–,–,–,–,36,–
CNC(=O)C1CC(=O)N(CCc2ccc(OC)cc2)C(=Nc2ccc(OC)cc2)S1 (configuration not stated),–,–,–,–,–,–
O=C(CSc1nnc(COc2ccc(F)cc2)o1)N1c2ccccc2CCc2ccccc21,–,–,–,–,1.9,–
CC1(C)Cc2ccccc2-c2nnc(SCC(=O)N3CCc4ccccc43)n21,293[fluorescence artefact?],–,–,–,–,–
Cc1onc(-c2ccccc2)c1C(=O)NC(C)C1CCCO1 (configuration not stated),–,–,–,–,–,–
CC1=NOC(=O)/C1=C\c1ccc(-c2cccc(Cl)c2)o1,–,–,–,8.0,1.1,–
c1cncc(-c2nc3cc(Cc4ccc5oc(-c6cccnc6)nc5c4)ccc3o2)c1,207[fluorescence artefact?],–,–,–,–,–
COc1ccc(Cn2cc3c(-c4ccc(F)cc4)nnc-3c3cc(OC)c(OC)cc32)cc1,262.4[fluorescence artefact?],–,–,2.2,1.3,2.3
O=C(Cc1ccccc1)Nc1ccc2oc(-c3cccnc3)nc2c1,790,–,–,–,–,–
CCOc1ccccc1-c1cc(-c2ccc(OC)cc2)nc2c1c(=O)n(C)c(=O)n2C,–,–,–,–,21,–
Cc1ccc2c(c1)c1c(n2C)-c2[nH]ncc2CC1,–,–,–,–,–,–
COc1ccc(-c2cc(C(F)F)n3ncc(C(=O)N4CCN5CCCC5C4)c3n2)cc1 (configuration not stated),–,–,–,–,38,–
CCOC(=O)c1sc2nc(C(C)C)c3c(c2c1N)CC(C)(C)OC3,–,–,–,48,–,–
O=C(Nc1cccc(Cn2cccn2)c1)c1cc2c(s1)CCCC2,–,–,–,–,–,–
CC1(C)Cn2c(nnc2-c2cccc(O)c2)S1,–,–,–,–,–,–
CCc1ccc2oc(-c3cc(N)cc(C)c3O)nc2c1,–,–,–,–,23,–
CC(=Nc1ccc(C)c(C)c1)C1=C(O)CSC1=O,–,–,–,–,–,–
COC(=O)c1ccccc1NC(=O)c1cc(-c2cccs2)on1,251.3[fluorescence artefact?],–,–,–,10.5,25.3
Cc1cccc(C)c1NC(=O)CSc1nc(-c2ccco2)cc(C(F)(F)F)n1,–,–,–,–,30,–
CCc1c(C)c(C#N)c2nc3ccccc3n2c1NCC1CCCO1 (configuration not stated),–,–,–,–,32,–
Cc1ccc(C)c(Cn2c(C(=O)OC(C)C)cc3c2ccn3C)c1,–,–,–,–,–,–
SMILES,ERa SRC1 pot,ERa coact inh,ERb coact inh,Lung fibro prol,H69AR inhibit,HUVEC inhibit
c1cc(-c2nc3cc(Cc4ccc5oc(-c6ccncc6)nc5c4)ccc3o2)ccn1,221[fluorescence artefact?],–,–,–,–,–
CC1CC(C(F)(F)C(F)(F)F)n2nc(C(=O)O)cc2N1 (configuration not stated),–,63.9,76.4[fluorescence artefact?],–,–,–
Cc1cc(C)nc(Nc2n[nH]c(COc3ccc(Cl)cc3)n2)n1,–,–,–,–,–,–
Cc1c(O)c(CN2CCCC2)cc2c1oc(=O)c1ccccc12,–,–,–,–,–,–
Cc1ccc(S(=O)(=O)N2CCC(C(=O)NC3CCCCCC3)CC2)cc1,–,–,–,·,29.7,–
CS(=O)(=O)c1nc(-c2ccccc2)cc(-c2ccccc2)c1C#N,–,–,–,40,1.5,–
OCc1nc2ccccc2n1C/C=C/c1ccccc1,–,–,–,–,–,–
O=C(NCCc1ccccc1)C1CCN(S(=O)(=O)N2CCCC2)CC1,–,–,–,–,–,–
CCNC(=O)c1c(C)[nH]c(C(=O)OCC)c1C,–,–,–,–,–,–
CCCOc1c(OC)cccc1C1CC(=O)Nc2cc(OC)c(OC)c(OC)c21 (configuration not stated),–,–,–,–,–,–
Cn1c(CSc2nc3ccccc3s2)nc2ccccc21,282[fluorescence artefact?],–,–,–,–,–
COc1ccc(-c2[nH]ncc2-c2cnc(C)s2)c(O)c1,–,–,–,–,–,–
N#Cc1c(N2CCN(C(=O)c3ccccc3)CC2)nc(-c2ccccc2)c2c1CCCC2,–,–,–,–,14,–
CCOc1cc(-c2cc(-c3ccccc3)nc(N)c2C#N)ccc1O,–,–,–,–,23,–
COC(=O)c1ccccc1NS(=O)(=O)c1ccc2c3c(cccc13)C(=O)N2,–,–,–,–,–,–
Cc1csc(NC(=O)CSc2nnc(-c3ccoc3C)n2Cc2ccco2)n1,–,–,–,–,–,–
CCOc1ccc(NC(=O)CN2C(=O)C3CCCN3C2=O)cc1 (configuration not stated),–,–,–,–,–,–
Cc1ccc(C=Nc2ccccc2C(N)=O)cc1,–,–,–,–,22,–
Cc1cc(C(=O)OCC(=O)c2ccc(Br)s2)no1,–,58,–,–,–,–
COc1ccccc1C1C=C(c2ccccc2)Nc2nnnn21 (configuration not stated),–,–,–,–,11,–
CCCn1c(SCC(=O)NC(=O)NCc2ccco2)n[nH]c1=O,–,74[fluorescence artefact?],63[fluorescence artefact?],–,–,–
COC(=O)CSc1nnc2n1C(C)(C)Cc1ccccc1-2,–,–,–,–,–,–
Cc1cc(C)n(-c2nc(SCCN(C)C)c3c4c(sc3n2)CCCC4)n1,–,–,–,3.0,2.7,2.3
CC(C)NC(=O)c1nc2ccccc2s1,–,–,–,–,–,–
O=C(CSc1nc(-c2ccco2)cc(C(F)(F)F)n1)Nc1ccccc1C(F)(F)F,–,–,–,–,26,–
CCOc1ccccc1NC(=O)Cn1nnc(C(=O)NCc2ccco2)c1N,–,–,–,–,26,–
